Results reported in ChEMBL document CHEMBL1944608, “Design, synthesis and biological evaluation of novel 2-methylpyrimidine-4-ylamine derivatives as inhibitors of Escherichia coli pyruvate dehydrogenase complex E1” (Bioorg Med Chem, 2012).

Columns and labels:
[1] = Inhibition of Escherichia coli PDHC-E1 expressed in Escherichia coli TB1 using 2,6-dichlorophenolindophenol as substrate after 3 mins
In short: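 MBP-fusion enzyme was expressed in E. coli TB1 grown in LB with 2% glucose and ampicillin at 37 °C to A600 0.6–0.8, then induced with 0.5 mM IPTG for 7 h at 25 °C. Protein was purified by MBP affinity to >95% purity and quantified by Bradford. The assay buffer was 50 mM K3PO4 pH 7.2 with 2.0 mM pyruvate substrate and 0.8 mM 2,6-DCIP. Enzyme and inhibitor were preincubated 3 min at 37 °C, and then ThDP was added to start the reaction. DCIP reduction was read at 600 nm. IC50 was obtained by fitting initial rates against varied inhibitor concentration to the Hill equation.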

[2] = tested on: Alternaria alternata; assay: Antifungal activity against Alternaria alternata Keissler assessed as inhibition of mycelium growth at 100 ug/ml after 48 hrs; assay type: functional; details: read-out: GI
In short: (§1)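 Poisoned-agar mycelial growth test. Compound mixed into medium and poured into dishes. Once solidified, plates were inoculated with a 5 mm mycelium disk, inverted and incubated at 28 °C for 48 h. Medium without sample served as blank. Mycelial elongation radius was measured in triplicate. Inhibition (%) = [(C − T)/C] × 100, where C and T are the mean mycelial diameters of the blank and the treated plates.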

[3] = tested on: Rhizoctonia solani; assay: Antifungal activity against Rhizoctonia solani assessed as inhibition of mycelium growth at 100 ug/ml after 48 hrs; assay type: functional; details: read-out: GI; in short: as §1
[4] = Antifungal activity against Colletotrichum orbiculare assessed as inhibition of mycelium growth at 100 ug/ml after 48 hrs; assay type: functional; in short: as §1
[5] = tested on: Botrytis cinerea; assay: Antifungal activity against Botryotinia fuckeliana assessed as inhibition of mycelium growth at 100 ug/ml after 48 hrs; assay type: functional; details: read-out: GI; in short: as §1
[6] = tested on: Alternaria solani; assay: Antifungal activity against Alternaria solani assessed as inhibition of mycelium growth at 100 ug/ml after 48 hrs; assay type: functional; details: read-out: GI; in short: as §1
[7] = tested on: Fusarium graminearum; assay: Antifungal activity against Gibberella zeae assessed as inhibition of mycelium growth at 100 ug/ml after 48 hrs; assay type: functional; details: read-out: GI
In short: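 Poisoned-medium plate test: compound mixed into molten medium and poured into dishes; once set, each plate was seeded with a 5 mm mycelium disk, inverted, and held at 28 °C for 48 h. The blank control was medium without sample, and tests were run in triplicate. Mycelial diameter was measured, and inhibition was taken as I = [(C − T)/C] × 100%, with C the mean blank diameter and T the mean treated diameter.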

SMILES	IC50 [1] [µM]	inhibition of growth at 100 µg/mL [2] [%]	inhibition of growth at 100 µg/mL [3] [%]	growth inhibition (GI) [4] [%]	inhibition of growth at 100 µg/mL [5] [%]	inhibition of growth at 100 µg/mL [6] [%]	inhibition of growth at 100 µg/mL [7] [%]
CCOC(=O)c1ccc(OCc2cn(Cc3cnc(C)nc3N)nn2)cc1	28.8						
Cc1ncc(Cn2cc(COc3ccc([N+](=O)[O-])cc3[N+](=O)[O-])nn2)c(N)n1	11.3	0	0	42	54	0	48
Cc1ncc(Cn2cc(COc3ccccc3)nn2)c(N)n1		43	0	40	53	25	0
Cc1ncc(Cn2nnc(COc3ccccc3)c2I)c(N)n1	19.6	23	96	45	88	57	59
Cc1ncc(Cn2cc(COc3ccc(Cl)c(C)c3)nn2)c(N)n1	26.2						
COC(=O)Cc1ccc(OCc2cn(Cc3cnc(C)nc3N)nn2)cc1	102						
Cc1ncc(Cn2cc(COc3ccc(Cl)cc3Cl)nn2)c(N)n1	18.7						
COc1ccc(OCc2cn(Cc3cnc(C)nc3N)nn2)cc1	81.6						
Cc1ncc(Cn2cc(COc3ccc([N+](=O)[O-])cc3Cl)nn2)c(N)n1		36	31	57	44	20	0
Cc1ncc(Cn2cc(COc3ccc(F)cc3Cl)nn2)c(N)n1	43.3						
Cc1ccc(Cl)c(OCc2cn(Cc3cnc(C)nc3N)nn2)c1	29						
Cc1ncc(Cn2cc(COc3ccccc3[N+](=O)[O-])nn2)c(N)n1	36.3						
Cc1ncc(Cn2nnc(COc3ccc([N+](=O)[O-])cc3)c2I)c(N)n1	5.33	59	97	35	84	66	68
Cc1ncc(Cn2cc(COc3ccc(Cl)cc3)nn2)c(N)n1	26.4	52	23	50	73	44	51
Cc1ncc(Cn2cc(COc3cccc(C(F)(F)F)c3)nn2)c(N)n1	32.7						
Cc1ncc(Cn2cc(COc3ccc([N+](=O)[O-])cc3)nn2)c(N)n1		33	24	43	37	24	0
CC1COC(Cn2cncn2)(c2ccc(Oc3ccc(Cl)cc3)cc2Cl)O1 (configuration not stated) [DIFENOCONAZOLE]		100	100	97	96	100	98
Cc1ncc(Cn2cc(COc3ccc(C(=O)O)cc3)nn2)c(N)n1		57	0	42	67	33	21
